Assay results published in PMC2744899 (Journal of the American Chemical Society, 2009).
“And” between values parts separate entries of the source, which are not always exact repeats. Identical values can stand only once.

Experiments:
[1] = test system: scFv K7 displayed on the yeast cell-surface; experiment: Fluorescence titration of dye into yeast surface-displayed K7; details: read-out: Kd Yeast-Displayed K7, 10^7 yeast cells, 1:1 binding model
[2] = Thermal bleaching by singlet oxygen from sodium molybdate and H2O2; type: physicochemical; details: for loss of absorbance (bleaching): free dye 1 μM
In short: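 Singlet oxygen was generated thermally from 50 mM Na2MoO4 plus 9.8 mM H2O2 (final) at pH 9.0, with ionic strength matched to standard wash buffer. Reactions used 1 µM dye, free (in H2O or D2O, followed by absorbance) or with 1 µM K7. Spectra were taken before molybdate addition, then every 10 min for 40 min.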

[3] = Photobleaching of DIR/K7 by Xe lamp irradiation and fluoromodule regeneration; type: physicochemical
[4] = Photobleaching by direct irradiation; type: physicochemical; details: compare Figures 3 and 10, per photons absorbed per dye molecule

bleaching in the presence of K7 ([2]; [Dye] = [K7] = 1 μM, pH 9, 40 min)	loss of absorbance (bleaching) ([2]; no K7, 90% D2O, pH 9, 40 min)	loss of absorbance (bleaching) ([2]; no K7, H2O, pH 9, after 40 min reaction)	loss of DIR fluorescence after irradiation ([3]; 1:1 DIR/K7 at 250 nM, λ > 455 nm, 15 min, H2O)	fluorescence restored after addition of another equivalent of DIR ([3]; after 15 min irradiation, one equivalent (250 nM) fresh DIR added)	photobleaching efficiency relative to DIR and α-CN-DIR [4]	Compound	Kd [1]
20%	74%	42%	55 (±7) % and 55%	89 % of the original value	–	CN1/C(=C/C=C/c2cc[n+](CCCS(=O)(=O)[O-])c3ccccc23)C(C)(C)c2ccccc21 [DIR, dimethylindole red]	13.9 ± 3.2 nM
–	–	–	–	–	> 100 fold	CN1C(=Cc2cc[n+](C)c3ccccc23)Sc2ccccc21 [TO, thiazole orange]	–
